In ChEMBL document CHEMBL4152364, “Structure-activity relationship of novel (benzoylaminophenoxy)phenol derivatives as anti-prostate cancer agents” (Bioorg Med Chem, 2018) one finds inhibition, Activity and IC50 data, which are given here for 39 compounds.

In assay [1] the target is T1, Androgen receptor (Mus musculus) (UniProt P19091).
T1 sequence (whole entry): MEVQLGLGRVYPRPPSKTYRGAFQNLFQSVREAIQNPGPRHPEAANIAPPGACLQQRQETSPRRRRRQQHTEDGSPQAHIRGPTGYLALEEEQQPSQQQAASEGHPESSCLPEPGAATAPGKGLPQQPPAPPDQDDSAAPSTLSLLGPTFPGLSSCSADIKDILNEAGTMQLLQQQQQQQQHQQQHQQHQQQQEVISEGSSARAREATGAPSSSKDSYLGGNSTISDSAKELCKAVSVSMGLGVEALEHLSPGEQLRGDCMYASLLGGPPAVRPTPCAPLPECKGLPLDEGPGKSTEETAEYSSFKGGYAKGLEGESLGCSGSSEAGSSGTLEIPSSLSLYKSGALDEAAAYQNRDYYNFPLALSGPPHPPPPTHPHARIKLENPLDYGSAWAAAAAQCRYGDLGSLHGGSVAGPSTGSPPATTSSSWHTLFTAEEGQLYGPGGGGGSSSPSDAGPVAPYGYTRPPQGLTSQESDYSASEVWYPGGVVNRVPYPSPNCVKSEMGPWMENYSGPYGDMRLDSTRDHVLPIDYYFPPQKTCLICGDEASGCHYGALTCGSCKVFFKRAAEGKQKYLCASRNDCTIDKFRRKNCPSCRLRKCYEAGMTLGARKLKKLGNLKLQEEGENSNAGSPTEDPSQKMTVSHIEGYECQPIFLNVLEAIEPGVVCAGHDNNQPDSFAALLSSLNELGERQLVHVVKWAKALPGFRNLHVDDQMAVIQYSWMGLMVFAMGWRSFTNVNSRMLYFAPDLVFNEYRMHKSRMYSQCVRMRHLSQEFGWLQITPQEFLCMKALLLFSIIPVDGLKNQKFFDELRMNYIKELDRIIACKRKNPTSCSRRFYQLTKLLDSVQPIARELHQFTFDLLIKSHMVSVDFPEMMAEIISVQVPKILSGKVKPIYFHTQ
The experiment in a line: Antagonist activity at AR in mouse SC3 cells assessed as inhibition of DHT-induced cell proliferation at 10 uM after 3 days by CCK8 assay relative to control. In kind it is cell-based. The procedure, abridged:
(§1)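 SC-3 cells diluted to 20,000 cells/mL in MEM α with 2% charcoal-stripped FBS, seeded and held 24 h, then given compound or DMSO with 1 nM DHT for 3 days at 37°C, 5% CO2. Read-out: WST-8 (CCK-8) for 2 h, absorbance at 450 nm. Compounds screened first at 10 µM. IC50 measured over 0.01–10 µM when inhibition exceeded 50%, taken as the level halving DHT-induced growth versus control. Triplicate or more.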
In general terms: Tetrazolium assays rely on reduction of a dye to a coloured formazan, in cell work by metabolically active cells.

In assay [2] the target is T1, Androgen receptor (Mus musculus). The assay can be described thus: Agonist activity at AR in mouse SC3 cells assessed as effect on cell proliferation after 3 days by CCK8 assay. In kind it is cell-based. The procedure, abridged:
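SC-3 cells diluted to 20,000 cells/mL in MEM α with 2% charcoal-stripped FBS, seeded and held 24 h, then given serial dilutions of compound alone (DMSO as dilution control). Incubated 3 days at 37°C, 5% CO2. WST-8 (Cell Counting Kit-8) added for 2 h, absorbance read at 450 nm.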

In a further assay the test system is PC-3. The assay can be described thus: Antiproliferative activity against human PC3 cells assessed as inhibition of cell proliferation after 3 days in presence of DHT by WST8 assay. In kind it is functional, cell-based. The procedure, abridged: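 PC-3 cells kept in RPMI-1640 with 10% FBS, then diluted to 20,000 cells/mL in RPMI-1640 with 10% charcoal-stripped FBS. Seeded and held 24 h, then given serial dilutions of compound or DMSO with 1 nM DHT for 3 days. WST-8 added for 2 h, absorbance at 450 nm. Viability normalized to vehicle-treated cells as 1.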

The target of assay [3] is T1, Androgen receptor (Mus musculus). The assay can be described thus: Antagonist activity at AR in mouse SC3 cells assessed as inhibition of DHT-induced cell proliferation up to 10 uM after 3 days by CCK8 assay. Format: cell-based. The procedure, abridged: as §1
Assay [4] is described as follows: Antagonist activity at AR in mouse SC3 cells assessed as inhibition of DHT-induced cell proliferation after 3 days by CCK8 assay.

SMILES strings stand for the structures. Active and inactive are the calls of the source. No cut-off for these calls is given here.

As usually defined, the inhibition is the percentage by which the read-out fell short of the control. With `COc1cccc(C(=O)N(C)c2ccc(Oc3ccc(O)cc3)c(C)c2)c1`, the inhibition in assay [1] is more than 50%. In addition, the result in assay [2] was inactive. Consider `COc1cccc(C(=O)Nc2ccc(Oc3ccc(O)cc3)c(F)c2)c1`, for which the inhibition in assay [1] was more than 50%; in the assay on PC-3, “Dose-dependent effect”. In addition, the result in assay [2] was inactive.

As to `COc1cccc(C(=O)N(C)c2cccc(Oc3ccc(O)cc3)c2)c1`, the inhibition result in assay [3] is “inactive”. The outcome in assay [2] was inactive. In the case of `COc1cccc(C(=O)Nc2ccc(Oc3ccc(O)cc3)cc2F)c1`, the figures for the inhibition (in assay [1]; with PC-3) were more than 50% and “Dose-dependent effect”, respectively. Moreover, in assay [2], the outcome was inactive. For the compound `CN(C)c1ccccc1C(=O)Nc1cccc(Oc2cccc(O)c2)c1`, in assay [3], the inhibition result was “inactive”. Besides, the outcome in assay [2] was inactive. Consider `COc1ccc(C(=O)Nc2cccc(Oc3ccc(O)cc3)c2C)cc1`, for which the outcome in assay [2] was inactive. On the same count and under the same terms, next, `COc1ccc(C(=O)Nc2cccc(Oc3ccc(O)cc3)c2)cc1`: “inactive”. On to `COc1cccc(C(=O)Nc2ccc(Oc3ccc(O)cc3)cc2C)c1`, for which the inhibition in assay [1] is more than 50%. Moreover, the outcome in assay [2] was inactive. Turning to `COc1ccc(C(=O)Nc2ccc(C)c(Oc3ccc(O)cc3)c2)cc1`, the outcome in assay [2] was inactive. In the case of `CN(C)c1cccc(C(=O)Nc2ccc(Oc3cccc(O)c3)cc2)c1`, the inhibition result in assay [3] is “inactive”. The outcome in assay [2] was inactive. As for `COc1cccc(C(=O)Nc2cc(Cl)c(Oc3ccc(O)cc3)c(Cl)c2)c1`, the inhibition in assay [1] is more than 50%; in the assay with PC-3, “Dose-dependent effect”. The result in assay [2] was inactive. Turning to `COc1cccc(C(=O)Nc2cc(F)c(Oc3ccc(O)cc3)c(F)c2)c1`, the inhibition in assay [1] is more than 50%; in the assay on PC-3, “Dose-dependent effect”. In assay [2], the outcome was inactive.

Broadly, the IC50 is the concentration that gives 50% inhibition. On to `COc1cccc(C(=O)Nc2ccc(Oc3ccc(O)cc3)c(C)c2)c1`, for which the values for the inhibition (in assay [1]; with PC-3) were more than 50% and “Dose-dependent effect”, respectively. For the same compound, the concentration for half-maximal inhibition (IC50) in assay [4] turned out to be 750 nM. For `CN(C)c1cccc(C(=O)Nc2cccc(Oc3cccc(O)c3)c2)c1`, the result in assay [2] was inactive. Take `CN(C)c1ccccc1C(=O)Nc1ccc(Oc2cccc(O)c2)cc1`: in assay [3], the inhibition result was “inactive”. In addition, the outcome in assay [2] was inactive. Take `CN(C)c1cccc(C(=O)Nc2cccc(Oc3ccc(O)cc3)c2)c1`: in assay [3], the inhibition entry was “inactive”. The result in assay [2] was inactive.

Consider `CN(C)c1ccccc1C(=O)Nc1cccc(Oc2ccc(O)cc2)c1`, for which the inhibition in assay [1] is more than 50%. For the same compound, the outcome in assay [2] was inactive. The like results for `CN(C)c1ccc(C(=O)Nc2ccc(Oc3cccc(O)c3)cc2)cc1` were, in that order, more than 50% and “inactive”. As to `COc1ccc(C(=O)N(C)c2cccc(Oc3ccc(O)cc3)c2)cc1`, in assay [3], the inhibition result was “inactive”. For the same compound, the result in assay [2] was inactive. Regarding `COc1cccc(C(=O)Nc2cccc(Oc3ccc(O)cc3)c2)c1`, the inhibition entry in assay [3] was “inactive”. Further, the outcome in assay [2] was inactive. For `COc1cccc(C(=O)Nc2ccc(Oc3ccc(O)cc3)c(Br)c2)c1`, the inhibition in assay [1] is more than 50%. Besides, in assay [2], the outcome was inactive. With `COc1ccccc1C(=O)Nc1ccc(Oc2cccc(O)c2)cc1`, the inhibition result in assay [3] was “inactive”. Also, in assay [2], the outcome was inactive.

Regarding `COc1cccc(C(=O)Nc2ccc(Oc3ccc(O)cc3)cc2OC)c1`, the inhibition in assay [1] is more than 50%. Also, the result in assay [2] was inactive. With `COc1cccc(C(=O)Nc2ccc(Oc3ccc(O)cc3)c(C(F)(F)F)c2)c1`, the inhibition in assay [1] was more than 50%. Also, in assay [2], the result was inactive. Take `COc1cccc(C(=O)Nc2ccc(Oc3cccc(O)c3)cc2)c1`: in assay [2], the outcome was inactive. As to `COc1ccccc1C(=O)Nc1ccc(C)c(Oc2ccc(O)cc2)c1`, the inhibition in assay [1] is more than 50%. In addition, the result in assay [2] was inactive.

As to `COc1cccc(C(=O)Nc2ccc(Oc3ccc(O)cc3)c(Cl)c2)c1`, the inhibition in assay [1] was more than 50%; in the assay with PC-3, “Dose-dependent effect”. Besides, the outcome in assay [2] was inactive. The like results for `COc1cccc(C(=O)Nc2ccc(Oc3ccc(O)cc3)c(F)c2F)c1` were, in that order, more than 50%, “Dose-dependent effect” and “inactive”. For `C[C@](O)(CS(=O)(=O)c1ccc(F)cc1)C(=O)Nc1ccc(C#N)c(C(F)(F)F)c1`, the inhibition entry with PC-3 was “inactive”.

Take `COc1ccccc1C(=O)Nc1cccc(Oc2cccc(O)c2)c1`: the inhibition result in assay [3] was “inactive”. In addition, in assay [2], the result was inactive. Take `COc1ccc(C(=O)Nc2cc(Oc3ccc(O)cc3)ccc2C)cc1`: the outcome in assay [2] was inactive. With `CN(C)c1ccc(C(=O)Nc2cccc(Oc3ccc(O)cc3)c2)cc1`, the inhibition in assay [1] is more than 50%. Also, the result in assay [2] was inactive.

As for `COc1cccc(C(=O)Nc2ccc(Oc3ccc(O)cc3)cc2O)c1`, in assay [3], the inhibition result is “inactive”. Besides, the outcome in assay [2] was inactive. With `COc1cccc(C(=O)Nc2ccc(Oc3ccc(O)cc3)cc2Cl)c1`, in assay [1], the inhibition is more than 50%. Besides, the outcome in assay [2] was inactive. Regarding `COc1ccc(C(=O)Nc2ccc(Oc3cccc(O)c3)cc2)cc1`, the inhibition entry in assay [3] was “inactive”. In addition, in assay [2], the outcome was inactive. On to `COc1ccccc1C(=O)Nc1cccc(Oc2ccc(O)cc2)c1`, for which, in assay [2], the outcome was inactive. In the case of `COc1cccc(C(=O)Nc2cccc(Oc3cccc(O)c3)c2)c1`, the outcome in assay [2] was inactive. With `COc1ccc(C(=O)Nc2cccc(Oc3cccc(O)c3)c2)cc1`, in assay [2], the result was inactive. Take `COc1cccc(C(=O)Nc2ccc(Oc3ccc(O)cc3)c(C#N)c2)c1`: in assay [3], the inhibition result was “inactive”. In addition, the outcome in assay [2] was inactive.
